Laboratory results reported in PubChem BioAssay AID623954 (The Scripps Research Institute Molecular Screening Center, 2012).
Activity calls are given as the source filed them.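 How the source made its calls: active means recombinant frequency cut at least fourfold versus the solvent-only control; inactive means reduction in recombinant frequency below fourfold.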

Tested on: E. coli recBCD-deletion with H. pylori AddAB/RecA, Hfr recombination, colony count
Assay: recombination inhibition in AddAB/RecA E. coli, late-stage follow-up, counter-screen for AddAB inhibitor project, colony formation, p(addAB), p(recA), 100 µM (AID 623954)
Conditions: at 100 µM; stronger effect = higher value
In short: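 System: E. coli ΔrecBCD recipient carrying H. pylori addAB, recA plasmids / Probe or stimulus: HfrH E. coli donor mixed 1:10 with recipient / Technique: differential plating counting His+ StrR recombinant colonies / Evaluation: viability-adjusted fold reduction of recombinant frequency versus DMSO / Benchmarks: DMSO-treated culture / Repeats: duplicate experiments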

| Structure (SMILES) | fold reduction of recombinant frequency |
| --- | --- |
| CCn1cc(C(=O)O)c(=O)c2cc(F)c(N3CCN(C(=S)Nc4cccc(C(F)(F)F)c4)CC3)cc21 | 8 |
| CNC(=O)c1c(NC(=O)c2nc(SCc3ccccc3)ncc2Cl)sc2c1CCCC2 | 2 (inactive) |
| N#Cc1c(NC(=O)c2ccc([N+](=O)[O-])o2)sc2c1CCC2 | 20 |
